Active and inactive are the calls of the source. The rule behind the calls is not given here.

Data set [1] relates to Mus musculus. The experiment in a line: Anticonvulsant activity in albino Carworth Farms No.1 mouse assessed as protection against electric-current for 3 secs-induced seizure at 100 mg/kg, ip after 2 hrs by 6Hz minimal clonic seizure test. The data set is classed as functional, organism-based. The arrangement: dose 100 mg/kg. In a few lines:
(§1)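 6 Hz psychomotor seizure test in mice. Compound given i.p. as a suspension in 0.5% methylcellulose. Corneal stimulation at 32 mA, 0.2-ms monopolar rectangular pulses at 6 Hz for 3 s, from a constant-current device. Tests run 0.25–4 h after dosing. A mouse counted as protected if it resumed normal exploratory behaviour within 10 s; scored as protected/tested.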

The subject of data set [2] is Mus musculus. Briefly: Neurotoxicity in albino Carworth Farms No.1 mouse assessed as motor impairment at 30 mg/kg, ip after 0.5 hrs by rotarod test. Type of data set: toxicity, organism-based. The arrangement: dose 30 mg/kg, route intraperitoneal. The conditions noted are these: in vivo. In a few lines:
(§2)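 Rotorod neurotoxicity in mice at 6 r.p.m. Compound given i.p. (30, 100, 300 mg/kg) in 0.5% methylcellulose; tested at 30 min and 4 h. Impairment is inability to keep equilibrium on the rod for a given time; scored as impaired/tested.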
In general terms: Falling from the rotarod earlier than controls is read as motor impairment.

The test system of data set [3] is Mus musculus. The experiment in a line: Neurotoxicity in albino Carworth Farms No.1 mouse assessed as motor impairment at 100 mg/kg, ip after 0.5 hrs by rotarod test. Type of data set: toxicity, organism-based. Also on record: dose 100 mg/kg, route intraperitoneal. The following applies: in vivo. Summed up:
as §2

Data set [4] deals with Mus musculus. The experiment in a line: Neurotoxicity in albino Carworth Farms No.1 mouse assessed as motor impairment at 300 mg/kg, ip after 0.5 hrs by rotarod test. Type of data set: toxicity, organism-based. The arrangement: dose 300 mg/kg, route intraperitoneal. The following applies: in vivo. In a few lines:
as §2

The subject of data set [5] is Mus musculus. The experiment in a line: Anticonvulsant activity in albino Carworth Farms No.1 mouse assessed as protection against electric-current for 3 secs-induced seizure at 100 mg/kg, ip after 0.25 hrs by 6Hz minimal clonic seizure test. The data set is classed as functional, organism-based. The arrangement: dose 100 mg/kg. Summed up:
as §1

For data set [6], the system named is Mus musculus. Briefly: Anticonvulsant activity in albino Carworth Farms No.1 mouse assessed as protection against subcutaneous metrazol-induced seizure at 30 mg/kg, ip after 0.5 hrs. Type of data set: functional, organism-based. The arrangement: dose 30 mg/kg. Summed up: (§3)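 Mouse scMET test. Compound given i.p. (30, 100 or 300 mg/kg) in 0.5% methylcellulose. Pentylenetetrazole 85 mg/kg (CD97) given s.c. at 0.5 or 4 h, then mice observed for 30 min. Protection is absence of clonic spasms; scored as protected/tested.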

Data set [7] relates to Mus musculus. Briefly: Anticonvulsant activity in albino Carworth Farms No.1 mouse assessed as protection against subcutaneous metrazol-induced seizure at 30 mg/kg, ip after 4 hrs. Type of data set: functional, organism-based. The arrangement: dose 30 mg/kg. In a few lines: as §3
In data set [8] the test system is Mus musculus. Briefly: Anticonvulsant activity in albino Carworth Farms No.1 mouse assessed as protection against subcutaneous metrazol-induced seizure at 100 mg/kg, ip after 0.5 hrs. The data set is classed as functional, organism-based. The arrangement: dose 100 mg/kg. In a few lines:
as §3

The subject of data set [9] is Mus musculus. Briefly: Anticonvulsant activity in albino Carworth Farms No.1 mouse assessed as protection against subcutaneous metrazol-induced seizure at 100 mg/kg, ip after 4 hrs. The arrangement: dose 100 mg/kg. Type of data set: functional, organism-based. Summed up: as §3
The subject of data set [10] is Mus musculus. The experiment in a line: Anticonvulsant activity in albino Carworth Farms No.1 mouse assessed as protection against subcutaneous metrazol-induced seizure at 300 mg/kg, ip after 0.5 hrs. Type of data set: functional, organism-based. Also on record: dose 300 mg/kg. Summed up:
as §3

Data set [11] concerns Mus musculus. Briefly: Anticonvulsant activity in albino Carworth Farms No.1 mouse assessed as protection against subcutaneous metrazol-induced seizure at 300 mg/kg, ip after 4 hrs. The data set is classed as functional, organism-based. Also on record: dose 300 mg/kg. In a few lines: as §3
Data set [12] deals with Mus musculus. The experiment in a line: Anticonvulsant activity in albino Carworth Farms No.1 mouse assessed as protection against electric-current for 3 secs-induced seizure at 100 mg/kg, ip after 4 hrs by 6Hz minimal clonic seizure test. Type of data set: functional, organism-based. Also on record: dose 100 mg/kg. Summed up:
as §1

In data set [13] the test system is Mus musculus. The experiment in a line: Neurotoxicity in albino Carworth Farms No.1 mouse assessed as motor impairment at 100 mg/kg, ip after 0.25 hrs by rotarod test. Type of data set: toxicity, organism-based. The conditions noted are these: in vivo. The arrangement: dose 100 mg/kg, route intraperitoneal. Summed up: (§4)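 Rotorod neurotoxicity in mice (18–25 g) following i.p. dosing of a suspension in 0.5% methylcellulose in water, tested at intervals between 0.25 and 4 h. Impairment was scored as failure to keep equilibrium on a 6 r.p.m. rod, reported as number impaired/number tested.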

For data set [14], the system named is Mus musculus. Briefly: Neurotoxicity in albino Carworth Farms No.1 mouse assessed as motor impairment at 100 mg/kg, ip after 2 hrs by rotarod test. Type of data set: toxicity, organism-based. The arrangement: dose 100 mg/kg, route intraperitoneal. The following applies: in vivo. In a few lines:
as §4

In data set [15] the test system is Mus musculus. The experiment in a line: Neurotoxicity in albino Carworth Farms No.1 mouse assessed as motor impairment at 100 mg/kg, ip after 4 hrs by rotarod test. The data set is classed as toxicity, organism-based. The arrangement: dose 100 mg/kg, route intraperitoneal. The following applies: in vivo. In a few lines:
as §2

For data set [16], the species on record is Mus musculus. The experiment in a line: Protective index, ratio of TD50 for albino Carworth Farms No.1 mouse to ED50 for albino Carworth Farms No.1 mouse by 6Hz minimal clonic seizure test. The data set is classed as functional. In a few lines:
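Mouse 6 Hz (32 mA) quantification, compound given i.p. at the time of peak effect. Groups of at least eight mice at varied doses.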

Data set [17] has as its system Mus musculus. The experiment in a line: Anticonvulsant activity in ip dosed albino Carworth Farms No.1 mouse assessed as time needs to show peak effect for electric-current for 3 secs-induced seizure after 0.25 hrs by 6Hz minimal clonic seizure test. The data set is classed as functional.
Data set [18] has as its system Mus musculus. Briefly: Neurotoxicity in albino Carworth Farms No.1 mouse assessed as motor impairment at 100 mg/kg, ip after 1 hr by rotarod test. The data set is classed as toxicity, organism-based. Also on record: dose 100 mg/kg, route intraperitoneal. The following applies: in vivo. Summed up: as §4
Data set [19] relates to Mus musculus. Briefly: Anticonvulsant activity in albino Carworth Farms No.1 mouse assessed as protection against maximal electroshock-induced seizure at 30 mg/kg, ip after 0.5 hrs. The data set is classed as functional, organism-based. The arrangement: dose 30 mg/kg. Summed up: (§5)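 Mouse MES test with compound given i.p. (30, 100 or 300 mg/kg) in 0.5% methylcellulose; tested at 0.5 and 4 h. Corneal stimulus of 50 mA at 60 Hz for 0.2 s, electrodes primed with 0.5% butacaine in 0.9% NaCl. Protection is abolition of hindlimb tonic extension; scored as protected/tested.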
For orientation: In the maximal electroshock model the usual endpoint is tonic extension of the hind limbs.

The test system of data set [20] is Mus musculus. The experiment in a line: Anticonvulsant activity in albino Carworth Farms No.1 mouse assessed as protection against maximal electroshock-induced seizure at 30 mg/kg, ip after 4 hrs. The arrangement: dose 30 mg/kg. The data set is classed as functional, organism-based. In a few lines:
as §5

Data set [21] relates to Mus musculus. The experiment in a line: Anticonvulsant activity in albino Carworth Farms No.1 mouse assessed as protection against maximal electroshock-induced seizure at 100 mg/kg, ip after 0.5 hrs. Type of data set: functional, organism-based. The arrangement: dose 100 mg/kg. In a few lines: as §5
Data set [22] has as its system Mus musculus. The experiment in a line: Anticonvulsant activity in albino Carworth Farms No.1 mouse assessed as protection against maximal electroshock-induced seizure at 100 mg/kg, ip after 4 hrs. Type of data set: functional, organism-based. The arrangement: dose 100 mg/kg. In a few lines:
as §5

The subject of data set [23] is Mus musculus. The experiment in a line: Anticonvulsant activity in albino Carworth Farms No.1 mouse assessed as protection against maximal electroshock-induced seizure at 300 mg/kg, ip after 0.5 hrs. Also on record: dose 300 mg/kg. Type of data set: functional, organism-based. In a few lines: as §5
Data set [24] has as its system Mus musculus. Briefly: Anticonvulsant activity in albino Carworth Farms No.1 mouse assessed as protection against maximal electroshock-induced seizure at 300 mg/kg, ip after 4 hrs. Also on record: dose 300 mg/kg. The data set is classed as functional, organism-based. Summed up:
as §5

Data set [25] relates to Mus musculus. The experiment in a line: Anticonvulsant activity in albino Carworth Farms No.1 mouse assessed as protection against electric-current for 3 secs-induced seizure at 100 mg/kg, ip after 1 hr by 6Hz minimal clonic seizure test. The arrangement: dose 100 mg/kg. The data set is classed as functional, organism-based. Summed up: as §1
Data set [26] relates to Mus musculus. The experiment in a line: Neurotoxicity in albino Carworth Farms No.1 mouse assessed as motor impairment at 30 mg/kg, ip after 4 hrs by rotarod test. The following applies: in vivo. The data set is classed as toxicity, organism-based. Also on record: dose 30 mg/kg, route intraperitoneal. In a few lines:
as §2

Data set [27] relates to Mus musculus. The experiment in a line: Neurotoxicity in albino Carworth Farms No.1 mouse assessed as motor impairment at 300 mg/kg, ip after 4 hrs by rotarod test. The data set is classed as toxicity, organism-based. The arrangement: dose 300 mg/kg, route intraperitoneal. The following applies: in vivo. In a few lines: as §2
The test system of data set [28] is Mus musculus. Briefly: Toxicity in albino Carworth Farms No.1 mouse maximal electroshock-induced seizure model assessed as death following tonic extension at 100 mg/kg, ip after 4 hrs. The data set is classed as organism-based. The arrangement: dose 100 mg/kg, route intraperitoneal. The following applies: in vivo. Summed up: (§6)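 Mice (18–25 g) were given 30, 100 or 300 mg/kg i.p. in 0.5% (v/v) aqueous methylcellulose. They were tested at 30 min and 4 h with a corneal electroshock (50 mA, 60 Hz, 0.2 s) through electrodes wetted with 0.5% butacaine hemisulphate in 0.9% NaCl. Protection was abolition of hindlimb tonic extension; death following tonic extension was noted per animals tested.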

For data set [29], the system named is Mus musculus. Briefly: Toxicity in albino Carworth Farms No.1 mouse maximal electroshock-induced seizure model assessed as death following tonic extension at 30 mg/kg, ip after 0.5 hrs. Type of data set: organism-based. Also on record: dose 30 mg/kg, route intraperitoneal. The following applies: in vivo. Summed up: as §6

As to `O=C1NC(=O)[C@@H](c2ccccc2)N2CCC[C@@H]12`, the result in data set [1], in data set [5], in data set [6], in data set [7], in data set [8] and in data set [9] was inactive. Also, the result in [10], in data set [11], in [12], in data set [19], in data set [20] and in data set [21] was inactive. For the same molecule, the outcome in [22], in data set [23], in [24] and in data set [25] was inactive. Further, the Activity entry in [2], in data set [3], in data set [4], in [13], in [14] and in data set [15] was “Non-toxic” throughout. Further, the Activity entry in data set [18], in data set [26] and in [27] was “Non-toxic” each time. The “Ratio TD50/ED50” value in [16] came to 12.2. The Time in data set [17] came to 0.25 h.

As for `C[C@H]1C(=O)NC(=O)[C@@H]2CCCN12`, the Activity result is “Non-toxic” in data set [2]; “Non-toxic” in [3]; “Non-toxic” in data set [4]; “Toxic” in data set [28]; “Toxic” in data set [15]; “Toxic” in data set [29]. The Activity result in data set [26] and in data set [27] was “Non-toxic” throughout. For the same molecule, the outcome in [6], in data set [7], in [8], in data set [9], in data set [10] and in [11] was inactive. Moreover, the outcome in [19], in [20], in [21], in [22], in [23] and in data set [24] was inactive.

Values taken from ChEMBL document CHEMBL1909525, “Synthesis and anticonvulsant activity of novel 2,6-diketopiperazine derivatives. Part 1: perhydropyrrole[1,2-a]pyrazines” (Eur J Med Chem, 2011).
